Results from ChEMBL document CHEMBL1147789, “The search for novel TRPV1-antagonists: from carboxamides to benzimidazoles and indazolones” (Bioorg Med Chem Lett, 2006).

Key:
[1] = Clearance in rat at 1 mg/kg, iv; assay type: ADME, organism-based; set-up: dose 1 mg/kg, route intravenous; conditions: in vivo
[2] = molecular target: T1, Transient receptor potential cation channel subfamily V member 1 (Homo sapiens, UniProt Q8NER1); test: Antagonist activity against capsaicin-induced intracellular calcium ion increase in CHO cells expressing human TRPV1 in FLIPR assay; assay type: functional, cell-based
T1 sequence (Q8NER1 whole entry): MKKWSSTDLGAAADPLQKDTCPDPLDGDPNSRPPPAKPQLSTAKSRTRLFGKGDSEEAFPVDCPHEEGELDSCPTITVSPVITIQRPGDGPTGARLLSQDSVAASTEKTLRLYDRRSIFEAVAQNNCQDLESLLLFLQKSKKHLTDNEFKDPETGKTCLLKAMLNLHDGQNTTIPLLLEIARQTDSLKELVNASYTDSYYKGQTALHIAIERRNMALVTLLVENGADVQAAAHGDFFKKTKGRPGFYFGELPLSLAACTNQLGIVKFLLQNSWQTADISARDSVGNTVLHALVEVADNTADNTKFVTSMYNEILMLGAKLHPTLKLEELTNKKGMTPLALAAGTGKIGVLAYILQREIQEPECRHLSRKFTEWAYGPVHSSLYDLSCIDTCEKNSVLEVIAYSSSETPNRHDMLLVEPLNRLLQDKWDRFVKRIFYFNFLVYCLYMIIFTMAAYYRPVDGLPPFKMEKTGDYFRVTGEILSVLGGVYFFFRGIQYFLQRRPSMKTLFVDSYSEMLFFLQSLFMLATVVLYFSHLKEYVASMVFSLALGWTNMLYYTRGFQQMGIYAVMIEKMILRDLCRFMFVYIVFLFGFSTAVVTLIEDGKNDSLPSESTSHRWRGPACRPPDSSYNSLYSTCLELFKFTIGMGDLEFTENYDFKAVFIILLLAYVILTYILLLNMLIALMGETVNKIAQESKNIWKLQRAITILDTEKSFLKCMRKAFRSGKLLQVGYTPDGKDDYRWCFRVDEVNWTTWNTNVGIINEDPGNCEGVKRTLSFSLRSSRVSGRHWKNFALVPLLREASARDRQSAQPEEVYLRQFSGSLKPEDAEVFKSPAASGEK

[3] = AUC in hepatic portal vein of rat at 5 mg/kg, po; assay type: ADME, organism-based, Plasma; set-up: dose 5 mg/kg, route oral
[4] = Systemic AUC in rat at 5 mg/kg, po; assay type: ADME, organism-based; set-up: dose 5 mg/kg, route oral; conditions: in vivo
In short: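 Oral dose of 5 mpk; AUC taken from systemic blood levels.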

[5] = molecular target: T2, Transient receptor potential cation channel subfamily V member 1 (Rattus norvegicus, UniProt O35433); test: Activity at rat TRPV1 as inhibition of pH 5.5-induced currents in CHO cells
T2 sequence (O35433 whole entry): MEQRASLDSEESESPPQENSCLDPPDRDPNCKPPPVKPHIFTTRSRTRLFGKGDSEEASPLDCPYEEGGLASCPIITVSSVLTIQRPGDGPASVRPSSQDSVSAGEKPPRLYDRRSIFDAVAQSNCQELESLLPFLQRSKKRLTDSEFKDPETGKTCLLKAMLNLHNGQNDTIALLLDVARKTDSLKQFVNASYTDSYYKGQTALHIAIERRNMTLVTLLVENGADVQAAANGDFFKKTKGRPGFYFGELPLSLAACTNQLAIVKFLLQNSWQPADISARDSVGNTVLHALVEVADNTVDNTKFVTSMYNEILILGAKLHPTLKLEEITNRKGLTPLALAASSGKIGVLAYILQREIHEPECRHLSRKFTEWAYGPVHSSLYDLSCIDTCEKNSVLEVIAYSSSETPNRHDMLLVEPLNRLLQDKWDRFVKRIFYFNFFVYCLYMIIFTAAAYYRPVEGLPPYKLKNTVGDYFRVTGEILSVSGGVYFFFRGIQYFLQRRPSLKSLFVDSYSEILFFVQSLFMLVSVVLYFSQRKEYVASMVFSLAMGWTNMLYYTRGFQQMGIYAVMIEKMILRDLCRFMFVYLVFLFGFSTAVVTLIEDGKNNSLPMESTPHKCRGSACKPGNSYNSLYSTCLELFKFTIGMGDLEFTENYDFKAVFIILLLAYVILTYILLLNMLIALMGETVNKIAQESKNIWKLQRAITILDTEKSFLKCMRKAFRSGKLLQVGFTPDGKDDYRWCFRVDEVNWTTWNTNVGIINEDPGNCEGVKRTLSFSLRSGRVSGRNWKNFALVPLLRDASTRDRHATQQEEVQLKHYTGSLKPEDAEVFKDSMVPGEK

[6] = molecular target: T1, Transient receptor potential cation channel subfamily V member 1; test: Inhibition of acidic pH 5.5-stimulated current in CHO cells expressing human TRPV1 receptor by patch clamp; assay type: functional, cell-based
[7] = molecular target: Transient receptor potential cation channel subfamily V member 1 (Rattus norvegicus) (UniProt O35433); test: Decrease in carrageenan-induced thermal hyperalgesia in rat at 30 mg/kg, po; assay type: functional, organism-based; set-up: dose 30 mg/kg; scale not given: the % may be the effect or the level left
Chain of Transient receptor potential cation channel subfamily V member 1 (Rattus norvegicus) (O35433 whole entry): as above
In short: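 Rats received 0.1 mL intraplantar carrageenan, or saline for the uninflamed group, in the right hind limb. Two hours later they were dosed orally at 30 mpk. After 1 h, thermal withdrawal was retested three times on each hind paw (Hargreaves). Saline response was set as 0% hyperalgesia and carrageenan response as 100%.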

[8] = Half life in rat at 1 mg/kg, iv; assay type: ADME, organism-based; set-up: dose 1 mg/kg, route intravenous; conditions: in vivo
[9] = molecular target: T2, Transient receptor potential cation channel subfamily V member 1; test: Activity against capsaicin-induced […] in CHO cells expressing rat TRPV1 assessed by patch clamp; assay type: functional, cell-based
In short: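 Whole-cell patch clamp on cells expressing rat TRPV1, stimulated with 500 nM capsaicin; IC50 for inhibition of the evoked response.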

[10] = Volume of distribution in rat at 1 mg/kg, iv; assay type: ADME, organism-based; set-up: dose 1 mg/kg, route intravenous; conditions: in vivo, read-out: Vdss
[11] = molecular target: T1, Transient receptor potential cation channel subfamily V member 1; test: Inhibition of acidic pH 5.5-stimulated current in CHO cells expressing human TRPV1 receptor at 100 nM by patch clamp; assay type: functional, cell-based

O=c1c2ccc(-c3ncccc3C(F)(F)F)cc2[nH]n1-c1ccc(C(F)(F)F)cc1
clearance [1]: 8 mL/min/kg | IC50 [2]: 35 nM | AUC [3]: 6.2 µM·h | AUC [4]: 3 µM·h | IC50 [5]: 65 nM | IC50 [6]: 4 nM | Activity [7]: 50% | half-life [8]: 3.6 h | IC50 [9]: 220 nM | Vd [10]: 2 L/kg

CC(C)(C)c1ccc(C(=O)Nc2ccc(-c3ncccc3C(F)(F)F)cc2)cc1
IC50 [2]: 470 nM

O=c1c2cc(-c3ncccc3C(F)(F)F)ccc2[nH]n1-c1ccc(C(F)(F)F)cc1
IC50 [2]: 370 nM

FC(F)(F)c1ccc(-c2nc3cc(-c4ncccc4C(F)(F)F)ccc3[nH]2)cc1
IC50 [2]: 22 nM | AUC [3]: 1.48 µM·h | inhibition [11]: 95% | AUC [4]: 1.25 µM·h

O=C(Nc1ccc(-c2ncccc2C(F)(F)F)cc1)c1ccc(C(F)(F)F)cc1
IC50 [2]: 24 nM | AUC [3]: 0.08 µM·h | AUC [4]: 0.04 µM·h | IC50 [6]: 33 nM

COc1ccccc1-c1ccc2c(=O)n(-c3ccc(C(F)(F)F)cc3)[nH]c2c1
IC50 [2]: 170 nM

Cc1cccnc1-c1ccc(NC(=O)c2cccc(C(F)(F)F)c2)cc1
IC50 [2]: 640 nM

Fc1ccc(-c2nc3cc(-c4ncccc4C(F)(F)F)ccc3[nH]2)cc1
IC50 [2]: 320 nM

Cc1ccc(C(=O)Nc2ccc(-c3ncccc3C(F)(F)F)cc2)cc1
IC50 [2]: 1100 nM

Cc1cccnc1-c1ccc2c(=O)n(-c3ccc(C(F)(F)F)cc3)[nH]c2n1
IC50 [2]: 270 nM

CC(C)(C)c1ccc(-c2nc3cc(-c4ncccc4C(F)(F)F)ccc3[nH]2)cc1
IC50 [2]: 224 nM

Oc1c2c(nn1-c1ccc(C(F)(F)F)cc1)NC(c1ncccc1C(F)(F)F)CC2 (stereo not drawn)
IC50 [2]: 290 nM

Cc1ccc(-c2nc3cc(-c4ncccc4C(F)(F)F)ccc3[nH]2)cc1
IC50 [2]: 170 nM

O=C(Nc1ccc(-c2ccccn2)cc1)c1ccc(C(F)(F)F)cc1
IC50 [2]: 1500 nM

O=C(Nc1ccc(-c2ncccc2C(F)(F)F)cc1)c1ccccc1
IC50 [2]: 2400 nM

Cc1cccnc1-c1ccc2c(=O)n(-c3ccc(C(F)(F)F)cc3)[nH]c2c1
IC50 [2]: 180 nM

O=c1c2ccccc2[nH]n1-c1ccc(C(F)(F)F)cc1
IC50 [2]: 340 nM

Cc1cccnc1-c1ccc(NC(=O)c2ccc(C(F)(F)F)cc2)cc1
IC50 [2]: 160 nM
